# UBC9 SUMO inh – SUMOylation inhibition. P63279. HTRF SUMOylation assay, SAE1/SAE2 + UBC9, in vitro. inhibition, % at 35 µM. actives 0.36% (n = 290,000); in the data active means inhibition above about 50%, passing the limit was not always enough; inconclusive means no clear call, values can overlap the other calls
# UBC13 polyUb – inhibitors of human UBC13 polyubiquitin chain formation; TR-FRET; inhibition, % at 20 µM; actives 0.47% (n = 330,000); AID 485273; in the data active means inhibition above about 45%, passing the limit was not always enough; inconclusive means no clear call, values can overlap the other calls
# Target sequence (P61088 whole entry, looked up): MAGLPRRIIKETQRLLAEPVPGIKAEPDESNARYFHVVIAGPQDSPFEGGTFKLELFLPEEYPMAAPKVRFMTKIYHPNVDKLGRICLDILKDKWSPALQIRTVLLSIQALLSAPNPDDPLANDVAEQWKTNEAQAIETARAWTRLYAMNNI
# Rin1 Abl inh – inhibitors of human Rin1-Abl protein interaction; P00519+Q13671; TR-FRET Rin1/Abl binding, biochemical; inhibition, % at 7.35 µM; actives 0.4% (n = 360,000); in the data active means inhibition above about 5%, passing the limit was not always enough
# RBBP9 inh – inhibitors of human serine hydrolase RBBP9. O75884. recombinant RBBP9, FP-Rh probe fluorescence polarization. inhibition, % at 7.94 µM. actives 0.2% (n = 220,000);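 active means inhibition above the campaign mean of all tested compounds plus 3 SD, cut at about 14% in these data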;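 further: plate controls were DMSO wells with RBBP9 for no effect and wells lacking RBBP9 protein for full effect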
#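 Measured by: FP readout at 525/598 nm; material: recombinant human RBBP9; also added: Serine-hydrolase probe FP-Rh, 375 nM pre-mixing; medium: Tris buffer pH 8.0, NaCl, Pluronic; replication: one well per compound; doses: one concentration, 7.94 µM nominal, 0.794% DMSO; timing: preincubation 30 min plus labeling 45 min at 25 °C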
# PREPL inh – human PREPL enzyme inhibition; Q4J6C6; recombinant PREPL, fluorescence polarization activity-based probe; inhibition, % at 5.96 µM; actives 0.68% (n = 320,000);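 further: 0% = enzyme with DMSO and 100% = wells lacking enzyme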
# ALR inh – blocks human ALR sulfhydryl oxidase activity. P55789. purified ALR, DTT oxidation, H2O2 HRP-luminol luminescence. inhibition, % (test concentration not listed). actives 3.8% (n = 290,000). AID 485317;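 active means mean replicate inhibition above about 79%, with every replicate also reaching it, limit read from the data; inconclusive means only one of the two criteria met; inactive means mean below limit and not every replicate reaching it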
# Target sequence (P55789 whole entry, looked up): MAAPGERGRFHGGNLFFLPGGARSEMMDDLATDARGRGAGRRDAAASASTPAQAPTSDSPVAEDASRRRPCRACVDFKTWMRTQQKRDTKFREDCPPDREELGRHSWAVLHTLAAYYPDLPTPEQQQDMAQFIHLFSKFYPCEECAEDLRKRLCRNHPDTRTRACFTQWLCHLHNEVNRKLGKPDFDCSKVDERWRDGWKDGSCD
# PREPL inh cf – confirmation of human PREPL enzyme inhibitors; recombinant PREPL, fluorescence polarization activity probe; AID 2803; shares compounds with PREPL inh; actives 67% (n = 2,000); inhibition, % at 5.96 µM;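 further: 0% = protein with DMSO and 100% = wells lacking protein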
# Active calls of the source: *; ? = inconclusive; . = no result given. Hits are enriched below; roughly 4.3% of the tested compounds scored in any of these assays. Unless noted, no stated cut-off is given here; in the data, active means inhibition above about 43%; inactive means the rest.
SMILES,UBC9 SUMO inh,UBC13 polyUb,Rin1 Abl inh,RBBP9 inh,PREPL inh,ALR inh,PREPL inh cf
CCN1CCN(c2ccc(NC(=O)COc3ccccc3Cl)cc2)CC1,6,6,0,2,47*,-3,40
N#C/C(=C\c1ccc(OC(=O)c2cccs2)cc1)c1nc2ccccc2[nH]1,0,-15,-1,-4,55*,.,12
COc1ccc(N2CCN(C(=O)CN(Cc3ccc(Cl)cc3)S(C)(=O)=O)CC2)cc1,8,-11,2,-13,6,30,.
N#Cc1c(Nc2ccccc2)sc(C(=O)c2ccccc2)c1N,-2,0,1,0,46*,50,42
CC(C)(CNC(=O)c1cc([N+](=O)[O-])ccc1N1CCC(Cc2ccccc2)CC1)N1CCOCC1,.,3,2,.,45*,-42,35
Cc1ccccc1OCCC(=O)Nc1ccccc1C(=O)N1CCCCC1,.,-3,1,.,12,-1,.
N=c1c(C(=O)NCc2ccc(F)cc2)cc2c(=O)n3ccccc3nc2n1Cc1cccnc1,21,0,-3,-1,45*,-5,42
Cc1ccc(S(=O)(=O)N2CCN(C(=O)COC(=O)COc3ccccc3C(C)C)CC2)c(C)c1,.,.,-2,.,.,.,.
CN1C(=O)NC(c2ccccc2[N+](=O)[O-])C2=C1CCCC2=O (centres undefined),8,-39,-7,.,77*,55,14
Cn1c(N)c(C(=O)COC(=O)/C=C/c2cccc(F)c2)c(=O)n(C)c1=O,.,3,2,.,44*,1,40
CN1CCN(c2ccc(NC(=O)COc3ccc4ccccc4c3)cc2)CC1,12,8,-1,.,52*,-13,58*
C#CCOCCOCCOCCNc1nc(N2CCN(C(=O)[C@H](CCCCN)n3cc([C@@H](N)CO)nn3)CC2)nc(N2CCN(C(=O)[C@H](Cc3cc4ccccc4[nH]3)n3cc([C@@H](N)CC(C)C)nn3)CC2)n1,5,100*,.,12,52*,-37,51*
O=C(CCNc1ccc(F)cc1)c1cccc([N+](=O)[O-])c1,-7,5,0,-6,35,17,.
O=C(COc1ccccc1[N+](=O)[O-])Nc1ccc(N2CCN(C(=O)c3cccs3)CC2)cc1,4,14,0,-9,44*,-4,64*
Cc1cc2nc(-c3ccccc3Br)n(/C=C(\c3ccccc3)n3c(=O)[nH]c4ccccc43)c2cc1C,.,.,0,.,.,.,.
COc1ccc2sc(-c3ccc(N(C)C)cc3)c(C#Cc3cncn3C)c2c1,.,35,3,.,46*,-24,40
COc1ccc(NC(=O)NCCCN2CCN(c3ccccc3F)CC2)cc1,-12,16,-2,3,49*,.,35
O=C(O)[C@H]1CCCC[C@H]1C(=O)Nc1ccc(Nc2ccccc2)cc1,-15,-7,4,0,93*,98*,8
O=C(C[n+]1ccn(-c2ccccc2)c1)c1ccc([N+](=O)[O-])cc1,1,8,-2,.,17,-27,.
C[C@H](CO)N1C[C@H](C)[C@H](CN(C)S(=O)(=O)c2ccccc2)Oc2ccc(NC(=O)NC3CCCCC3)cc2CC1=O,.,-1,-1,.,16,1,.
CC(C)Cn1c(N)c(C(=O)CSc2ccc3c(c2)OCCO3)c(=O)n(C)c1=O,5,6,2,-9,6,.,.
O=C(C1=C[C@@H](c2ccc(C(F)(F)F)cc2)C[C@@H](OCc2ccc(CO)cc2)O1)N1CCOCC1,10,10,2,5,55*,.,48*
COc1cccc(CNC23CC4CC(CC(C4)C2)C3)c1OCc1ccccc1,2,24,-2,-6,21,11,.
CC(=O)N(c1cc(C)ccc1C)c1ccccc1[N+](=O)[O-],.,.,2,.,.,.,.
CCOC(=O)Nc1ccc2c(c1)N(C(=O)OC)c1ccccc1CC2,-7,.,4,-3,3,7,.
CCc1cc(/C(Cc2cscn2)=N\O)c(O)cc1O,-1,14,-1,3,9,63,.
Cc1ccc(NC(=O)Cn2c(-c3ccc(F)cc3)cnc2SCC(=O)Nc2c(C)cccc2C)cc1,19,-7,-4,-3,47*,-10,13
Cc1nnc(NC(=O)CSc2ncc(-c3ccccc3)[nH]2)s1,29,9,-1,-4,-6,62,.
